Measurements published in ChEMBL document CHEMBL1121953, “Carbon-7 substituted actinomycin D analogues as improved antitumor agents: synthesis and DNA-binding and biological properties” (J Med Chem, 1982).
≈ marks a conversion by molar mass, not a printed value.

Key:
[1] = Therapeutic Index measured as the MTD/MED ratio compared to that of compound 3; settings: read-out: Therapeutic index
Outline: (§1)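 Therapeutic index is MTD/MED, with ip dosing in 10% dimethyl sulfoxide-saline on a qd 1-4 or q4d 1, 5, 9 schedule. MED is the dose giving a 40% increase in life span over control in P-388-bearing mice. MTD is the LD10 in tumor-free male CDF1 mice (18-23 g) over 21 days, read from a log dose vs. percent mortality plot and averaged over 2-3 experiments.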

[2] = Therapeutic Index measured as the MTD/MED ratio compared to that of compound 4; settings: read-out: Therapeutic index; outline: as §1
[3] = In vitro growth inhibitory activity for effect on melting temperature of DNA was determined
Outline: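 DNA thermal denaturation; ΔTm = Tm of DNA-drug complex minus Tm of DNA. Drug 1.4×10⁻⁴ M, DNA (P) 1.4×10⁻³ M in 0.01 M phosphate buffer pH 7.0 with 5×10⁻³ M EDTA and 5% dimethyl sulfoxide.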

[4] = organism: Homo sapiens; assay: In vitro growth inhibitory activity against human lymphoblastic leukemia cells; format: functional; settings: read-out: ID50 (the source's name)
Outline: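 CCRF-CEM human lymphoblastic leukemia cells in log-phase growth; compounds dissolved in Me₂SO, final growth medium 1% Me₂SO.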

DNA melting temperature shift (ΔTm) [3] [°C]	Compound	selectivity ratio [1]	selectivity ratio [2]	IC50 [4] [µg/mL]
	Cc1c2oc3c(C)c(OCC(O)CO)cc(C(=O)N[C@@H]4C(=O)N[C@H](C(C)C)C(=O)N5CCC[C@H]5C(=O)N(C)CC(=O)N(C)[C@@H](C(C)C)C(=O)O[C@@H]4C)c3nc-2c(C(=O)N[C@@H]2C(=O)N[C@H](C(C)C)C(=O)N3CCC[C@H]3C(=O)N(C)CC(=O)N(C)[C@@H](C(C)C)C(=O)O[C@@H]2C)c(N)c1=O (stereo partly drawn)	12	6	
	Cc1c2oc3c(C)c(OCC4CO4)cc(C(=O)N[C@@H]4C(=O)N[C@H](C(C)C)C(=O)N5CCC[C@H]5C(=O)N(C)CC(=O)N(C)[C@@H](C(C)C)C(=O)O[C@@H]4C)c3nc-2c(C(=O)N[C@@H]2C(=O)N[C@H](C(C)C)C(=O)N3CCC[C@H]3C(=O)N(C)CC(=O)N(C)[C@@H](C(C)C)C(=O)O[C@@H]2C)c(N)c1=O (stereo partly drawn)	72	43	
6	Cc1c2oc3c(C)c(OCC4CO4)cc(C(=O)N[C@H]4C(=O)N[C@@H](C(C)C)C(=O)N5CCC[C@H]5C(=O)N(C)CC(=O)N(C)[C@@H](C(C)C)C(=O)O[C@H]4C)c3nc-2c(C(=O)N[C@H]2C(=O)N[C@@H](C(C)C)C(=O)N3CCC[C@H]3C(=O)N(C)CC(=O)N(C)[C@@H](C(C)C)C(=O)O[C@H]2C)c(N)c1=O (stereo partly drawn)			
0	CCN(CC)C(=O)c1c2nc3c(C(=O)N(CC)CC)cc(OCC(O)CO)c(C)c3oc-2c(C)c(=O)c1N (stereo not drawn)			~10 (≈ 18.9 µM)

Compound	DNA melting temperature shift (ΔTm) [3] [°C]	selectivity ratio [1]	selectivity ratio [2]	IC50 [4] [µg/mL]
Cc1c2oc3c(C)c(O)c(N)c(C(=O)N[C@H]4C(=O)N[C@@H](C(C)C)C(=O)N5CCC[C@H]5C(=O)N(C)CC(=O)N(C)[C@H](C(C)C)C(=O)O[C@H]4C)c3nc-2c(C(=O)N[C@@H]2C(=O)N[C@H](C(C)C)C(=O)N3CCC[C@@H]3C(=O)N(C)CC(=O)N(C)[C@@H](C(C)C)C(=O)O[C@@H]2C)cc1=O	6.7			
